# Experimental data as given in PubChem BioAssay AID504383 (The Scripps Research Institute Molecular Screening Center, 2011).
# Values joined by “and” are separate entries in the source; they are usually repeats but may differ in a detail not shown here. Equal values may be shown once. In all, about 2,500 compounds went through this assay and about 1,200 (48%) were called active.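 The calls were made as follows: active = mean activation above the low control average plus 3 SD, as set in the primary screen (cut at about 12% in these data); inactive = the rest.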 The set was probably picked from earlier hits. The list shows a part of the results. The source holds several records for some structures; these can differ, active in one and inactive in another.
# Molecular target: Troponin I, cardiac muscle (Homo sapiens) + Troponin T, cardiac muscle (Homo sapiens) + Troponin C, slow skeletal and cardiac muscles (Homo sapiens) (UniProt P19429+P45379+P63316)
# Test: cardiac RTF calcium sensitivity activators, confirmation, biochemical, IANBD-TnC fluorescence, triplicate (AID 504383);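 also: 0% = DMSO at 0.472 mM calcium and 100% = DMSO at 2.9 mM calcium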
# Details: IANBD-labeled cardiac RTF, Ca2+ sensitivity fluorescence; at 7.2 µM; stronger effect = higher value; scaled from EC20 to saturating calcium; tested at EC20 calcium, 0.472 mM
# In short: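 Test system: labelled regulated thin filament protein complex. Dosing: single nominal compound dose of 7.2 µM. Benchmarks: EC20 and EC100 calcium wells. Read-out basis: fluorescence gain scaled between EC20 and EC100 calcium controls. Probe or stimulus: submaximal calcium at 0.472 mM (EC20). Technique: fluorescence. Times: 15 min compound exposure, 25 °C.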
row,Compound,activation
1,Cc1ccccc1OCCC(=O)Nc1cc(S(=O)(=O)N2CCCCC2)ccc1N1CCN(C)CC1,16.9% (active)
2,CC(NC(=O)COc1ccc(N(C)S(=O)(=O)c2ccccc2)cc1)c1ccccc1 (stereo not drawn),8.81% (inactive)
3,CCN(CC)C1=CC2=CC(=C(C#N)C#N)CCC2CC1 (stereo not drawn),1.65% (inactive)
4,S=C(NC1CC1)NC1CCCc2ccccc21 (stereo not drawn),7.09% (inactive)
5,CCN1/C(=C/c2ccc3cc(C)ccc3[n+]2CC)Sc2cc(C)ccc21,2.46% (inactive)
6,O=C(c1ccncc1)N(Cc1ccccc1)Cc1nc2ccccc2c(=O)[nH]1,9.24% (inactive)
7,O=c1oc2c(CN3CCCCC3)c(O)ccc2cc1-c1nc2ccccc2[nH]1,224% (active)
8,O=c1c(O)c(-c2cccs2)oc2ccc(Cl)cc12,4.87% (inactive)
9,COc1ccc(N=C(N)N=C(N)N)c(OC)c1,7.88% (inactive)
10,N#C/C(=C\c1ccc(-c2ccc(F)cc2)o1)C(=O)Nc1nc(-c2cccs2)cs1,81.8% (active)
11,COCCNC(=O)c1c(CS(=O)(=O)c2ccccc2)noc1C(=O)NCc1ccccc1,-1.16% (inactive)
12,Cc1ccc(-c2nn(-c3ccccc3)cc2/C=C2\SC(=S)N(CCCCCC(=O)O)C2=O)o1,23.1% (active)
13,C/C(Cn1cnc([N+](=O)[O-])n1)=N\NC(=O)c1cccc(F)c1,8.55% (inactive)
14,COC(=O)c1ccccc1NC(=O)[C@@H]1CCC(=O)N1C1OC(=O)c2c1ccc(OC)c2OC (stereo partly drawn),3.55% (inactive)
15,O=C(Cn1c2[n+](c3ccc(C(F)(F)F)cc31)CCCCC2)Nc1ccccc1,0.79% (inactive)
16,O=C(NCCCN1CCOCC1)C(=O)NCc1ccco1,9.34% (inactive)
17,O=C(C1=NN(c2ccccc2)C2C(=O)N(c3cccc(Cl)c3)C(=O)C12)c1ccccc1 (stereo not drawn),35.7% (active)
18,CCOC(=O)NC1(C(F)(F)F)C(=O)NC(C)=C1C(=O)OC (stereo not drawn),19.8% (active)
19,O=C/C(=C\Nc1ccc(S(=O)(=O)CCO)cc1)c1nc2cc(Cl)ccc2o1,65% (active)
20,CC(=O)[C@H]1[C@H](C#N)C[C@H]2[C@@H]3CC=C4C[C@@H](O)CC[C@]4(C)[C@H]3CC[C@@]21C,45.3% (active)

row,Compound,activation
1,CCN(CC)c1ccc2cc(S(=O)(=O)c3ccc(Cl)cc3)c(=O)oc2c1,372% (active)
2,CCN1/C(=C/C=C2/SC(=Nc3cccc4ncccc34)N(C)C2=O)Sc2ccccc21,28.3% (active)
3,COc1cc(/C=C/C(=O)c2ccc3c(c2)OCO3)cc(Cl)c1O,15.6% (active)
4,C[C@H](CO)N1C[C@H](C)[C@@H](CN(C)C(=O)Nc2ccc(F)cc2)Oc2ccc(NS(C)(=O)=O)cc2C1=O,9.89% (inactive)
5,Cc1nnc(NC(=O)CSc2ncnc3c2cnn3-c2ccccc2C)s1,14% (active)
6,Cc1cc(-n2c(=O)c(C#N)cc3c(=O)n4ccccc4nc32)no1,14.7% (active)
7,Cc1ccc(N=Cc2sc(O)c3ccccc23)cc1,7.98% (inactive)
8,COc1ccc2c(c1)c(/C=C/c1cc[n+](C)cc1)cn2C,4.1% (inactive)
9,CN1CCC/C1=C/C=C1\SC(=S)NC1=O,4.23% (inactive)
10,Cc1c(C(=O)NC2CC2)oc2ccccc12,7.6% (inactive)
11,NC(=O)c1cc2ccc(O)cc2oc1=NCc1ccccc1,6.57% (inactive)
12,NC(=O)CC(NC(=O)Cc1ccc(Cl)cc1)c1ccc(N2CCN(c3ccccn3)CC2)c([N+](=O)[O-])c1 (stereo not drawn),137% (active)
13,COCCn1c(SCC(=O)Nc2ccc(NC(=O)c3ccco3)c(OC)c2)nc2ccccc2c1=O,14.4% (active)
14,Nc1c(C(=O)Nc2ccc(S(=O)(=O)N3CCCC3)cc2)sc2nc3ccc(OC(F)(F)F)cc3cc12,11.7% (active)
15,CC(C)CN1CCN(Cc2cccn2-c2ccc(Cl)cn2)CC1CCO (stereo not drawn),155% (active)
16,COc1ccc(OC)c(/C=c2\sc3nc(-c4cccs4)nn3c2=O)c1,9.45% (inactive)
17,C=C[C@@](C)(O)CC[C@@H]1[C@@]2(C)CCCC(C)(C)[C@@H]2CC[C@@]1(C)O,6.12% (inactive)
18,CCOc1ccc(-n2c(SCC(=O)Nc3ccc(OC)cc3OC)nc3c(c2=O)SCC3)cc1,13.3% (active)
19,CC(Sc1nc2ncc(Cl)cc2[nH]1)C(=O)Nc1ccc(C(N)=O)cc1 (stereo not drawn),1.26% (inactive)
20,CC1CCN(c2oc(-c3ccccc3F)nc2C#N)CC1,10.8% (inactive)

row,Compound,activation
1,COc1ccc(/C=C/C(=O)NC(=S)Nc2ccc(C(=O)O)cc2)cc1,55.3% (active)
2,CN(N=Nc1ccc([N+](=O)[O-])cc1)c1ccccc1,36.2% (active)
3,N#Cc1c(N)oc(-c2ccccc2)c1-c1ccccc1,23.9% (active)
4,N#C/C(=C\c1ccc(N2CCCCC2)o1)C(N)=O,11.6% (active)
5,OCCN(CCO)c1nc(N2CCCCC2)c2nc(N(CCO)CCO)nc(N3CCCCC3)c2n1,7.69% (inactive)
6,N#C/C(=C/c1ccc(N2CCCCC2)o1)C(=O)Nc1ccc(Cl)cc1,111% (active)
7,COC(=O)[C@@H]1C[C@@]2(O)[C@H](O)[C@H](O)[C@H](O)C[C@H]2N1C/C=C/c1ccccc1,6.57% (inactive)
8,C[C@@H]1CC=C[C@H]2[C@H]1C(=O)N(Cc1ccccc1)[C@H]2c1ccc(-c2cc3ccccc3s2)cc1F,3.06% (inactive)
9,Oc1[nH]c2ccccc2c1N=Nc1ccccc1F,2.72% (inactive)
10,CCO[C@@H]1OC(C(=O)O)=C[C@H](c2coc3ccccc3c2=O)[C@H]1CCCO,9.42% (inactive)
11,CCN1C/C(=C/c2ccc(N3CCOCC3)cc2)C(=O)/C(=C/c2ccc(N3CCOCC3)cc2)C1,4.14% (inactive)
12,CCCCOC(=O)Nc1nnc(C(C)C)s1,617% (active)
13,C[n+]1c2cc(N)ccc2cc2ccc(N)cc21,6.45% (inactive) and 14.5% (active)
14,COCCn1c(SCC#N)nnc1-c1ccc([N+](=O)[O-])cc1,4.93% (inactive)
15,CC(/C=C/c1ccc(N(C)C)cc1)=N/N=C1/NC(=O)CC(C(=O)Nc2ccc(Cl)cc2)S1 (stereo not drawn),14.4% (active)
16,Cc1ccc(C)c(C(=O)CSc2n[nH]c(C(C)C)n2)c1,128% (active)
17,CCOC(=O)Cn1nc2sc3ccccc3n2c(=O)c1=O,8.56% (inactive)
18,CC(=O)c1nnn(-c2nc(N3CCCC3)nc(N(c3ccccc3)c3ccccc3)n2)c1C,5.27% (inactive)
